Results reported in ChEMBL document CHEMBL2375290, “Nonclassical antifolates, part 3: synthesis, biological evaluation and molecular modeling study of some new 2-heteroarylthio-quinazolin-4-ones” (Eur J Med Chem, 2013).
≈ marks a conversion by molar mass, not a printed value.

Assays:
[1] = test system: Escherichia coli; assay: Antimicrobial activity against Escherichia coli after 24 hrs by micro-dilution susceptibility method
[2] = target: T1, Dihydrofolate reductase (Bos taurus, UniProt P00376); assay: Inhibition of bovine DHFR after 2 mins by spectrophotometry
T1 sequence (P00376 whole entry): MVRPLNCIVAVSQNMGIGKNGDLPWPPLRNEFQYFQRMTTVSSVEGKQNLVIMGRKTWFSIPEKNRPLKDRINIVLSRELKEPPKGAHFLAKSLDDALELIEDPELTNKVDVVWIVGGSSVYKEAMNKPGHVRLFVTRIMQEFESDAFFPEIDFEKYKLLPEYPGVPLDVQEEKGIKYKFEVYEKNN

[3] = test system: Staphylococcus aureus; assay: Antimicrobial activity against Staphylococcus aureus after 24 hrs by micro-dilution susceptibility method; format: functional
Summary of the method: (§1)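 Broth microdilution in Müller-Hinton broth against S. aureus IFO 3060, B. subtilis IFO 3007, E. coli IFO 3301 and P. aeruginosa IFO 3448. These are the same standard strains used in the disc-diffusion primary screen. Compounds were solubilized in DMSO. MIC recorded as the minimal inhibitory concentration.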

[4] = test system: Bacillus subtilis; assay: Antimicrobial activity against Bacillus subtilis at 200 ug after 24 hrs by agar disc diffusion method; format: functional; details: read-out: DIZ
[5] = test system: Pseudomonas aeruginosa; assay: Antimicrobial activity against Pseudomonas aeruginosa at 200 ug after 24 hrs by agar disc diffusion method; format: functional; details: read-out: DIZ
[6] = test system: Micrococcus luteus; assay: Antimicrobial activity against Micrococcus luteus at 200 ug after 24 hrs by agar disc diffusion method; format: functional; details: read-out: DIZ
[7] = test system: Staphylococcus aureus; assay: Antimicrobial activity against Staphylococcus aureus at 200 ug after 24 hrs by agar disc diffusion method; format: functional; details: read-out: DIZ
[8] = test system: Escherichia coli; assay: Antimicrobial activity against Escherichia coli at 200 ug after 24 hrs by agar disc diffusion method; format: functional; details: read-out: DIZ
[9] = test system: Bacillus subtilis; assay: Antimicrobial activity against Bacillus subtilis after 24 hrs by micro-dilution susceptibility method; format: functional; summary of the method: as §1
[10] = test system: A498; assay: Cytotoxicity against human A498 cells at 10 uM after 48 hrs by coulter counter analysis; format: functional; details: A498, 48 h, read-out: GI
[11] = test system: Malme-3M; assay: Cytotoxicity against human MALME-3M cells at 10 uM after 48 hrs by coulter counter analysis; format: functional; details: read-out: GI
[12] = test system: NCI-H226; assay: Cytotoxicity against human NCI-H226 cells at 10 uM after 48 hrs by coulter counter analysis; format: functional; details: NCI-H226, 48 h, read-out: GI
[13] = Cytotoxicity against human NCI-ADR-RES cells at 10 uM after 48 hrs by coulter counter analysis; format: functional; details: read-out: GI
[14] = test system: SN12C; assay: Cytotoxicity against human SN12C cells at 10 uM after 48 hrs by coulter counter analysis; format: functional; details: read-out: GI
[15] = test system: T47D; assay: Cytotoxicity against human T47D cells at 10 uM after 48 hrs by coulter counter analysis; format: functional; details: read-out: GI
[16] = test system: SR; assay: Cytotoxicity against human SR cells at 10 uM after 48 hrs by coulter counter analysis; format: functional; details: read-out: GI
[17] = test system: LOX IMVI; assay: Cytotoxicity against human LOXIMVI cells at 10 uM after 48 hrs by coulter counter analysis; format: functional; details: read-out: GI
[18] = test system: UO-31; assay: Cytotoxicity against human UO31 cells at 10 uM after 48 hrs by coulter counter analysis; format: functional; details: UO-31, 48 h, read-out: GI
[19] = test system: MDA-MB-435; assay: Cytotoxicity against human MDA-MB-435 cells at 10 uM after 48 hrs by coulter counter analysis; format: functional; details: MDA-MB-435, 48 h, read-out: GI
[20] = test system: SNB-19; assay: Cytotoxicity against human SNB19 cells at 10 uM after 48 hrs by coulter counter analysis; format: functional; details: SNB-19, 48 h, read-out: GI
[21] = test system: NCI-H23; assay: Cytotoxicity against human NCI-H23 cells at 10 uM after 48 hrs by coulter counter analysis; format: functional; details: NCI-H23, 48 h, read-out: GI
[22] = test system: Hs-578T; assay: Cytotoxicity against human Hs578T cells at 10 uM after 48 hrs by coulter counter analysis; format: functional; details: read-out: GI
[23] = test system: HL-60(TB); assay: Cytotoxicity against human HL-60(TB) cells at 10 uM after 48 hrs by coulter counter analysis; format: functional; details: HL-60, 48 h, read-out: GI
[24] = test system: MOLT-4; assay: Cytotoxicity against human MOLT4 cells at 10 uM after 48 hrs by coulter counter analysis; format: functional; details: MOLT-4, 48 h, read-out: GI
[25] = test system: CCRF-CEM; assay: Cytotoxicity against human CCRF-CEM cells at 10 uM after 48 hrs by coulter counter analysis; format: functional; details: read-out: GI
[26] = Cytotoxicity against human EKVX cells at 10 uM after 48 hrs by coulter counter analysis; format: functional; details: read-out: GI
[27] = test system: SF-295; assay: Cytotoxicity against human SF295 cells at 10 uM after 48 hrs by coulter counter analysis; format: functional; details: SF-295, 48 h, read-out: GI
[28] = test system: CAKI-1; assay: Cytotoxicity against human Caki1 cells at 10 uM after 48 hrs by coulter counter analysis; format: functional; details: CAKI-1, 48 h, read-out: GI
[29] = test system: NCI-H522; assay: Cytotoxicity against human NCI-H522 cells at 10 uM after 48 hrs by coulter counter analysis; format: functional; details: NCI-H522, 48 h, read-out: GI
[30] = test system: MDA-MB-231; assay: Cytotoxicity against human MDA-MB-231 cells at 10 uM after 48 hrs by coulter counter analysis; format: functional; details: MDA-MB-231, 48 h, read-out: GI
[31] = test system: UACC-62; assay: Cytotoxicity against human UACC62 cells at 10 uM after 48 hrs by coulter counter analysis; format: functional; details: UACC-62, 48 h, read-out: GI
[32] = test system: IGROV-1; assay: Cytotoxicity against human IGROV1 cells at 10 uM after 48 hrs by coulter counter analysis; format: functional; details: IGROV-1, 48 h, read-out: GI
[33] = test system: SNB-75; assay: Cytotoxicity against human SNB75 cells at 10 uM after 48 hrs by coulter counter analysis; format: functional; details: SNB-75, 48 h, read-out: GI
[34] = test system: OVCAR-4; assay: Cytotoxicity against human OVCAR4 cells at 10 uM after 48 hrs by coulter counter analysis; format: functional; details: OVCAR-4, 48 h, read-out: GI
[35] = test system: PC-3; assay: Cytotoxicity against human PC3 cells at 10 uM after 48 hrs by coulter counter analysis; format: functional; details: PC-3, 48 h, read-out: GI
[36] = test system: RPMI-8226; assay: Cytotoxicity against human RPMI8226 cells at 10 uM after 48 hrs by coulter counter analysis; format: functional; details: RPMI-8226, 48 h, read-out: GI
[37] = test system: MCF7; assay: Cytotoxicity against human MCF7 cells at 10 uM after 48 hrs by coulter counter analysis; format: functional; details: MCF7, 48 h, read-out: GI
[38] = test system: SK-MEL-5; assay: Cytotoxicity against human SK-MEL-5 cells at 10 uM after 48 hrs by coulter counter analysis; format: functional; details: SK-MEL-5, 48 h, read-out: GI
[39] = test system: A549; assay: Cytotoxicity against human A549/ATCC cells at 10 uM after 48 hrs by coulter counter analysis; format: functional; details: A549, 48 h, read-out: GI
[40] = test system: RXF 393; assay: Cytotoxicity against human RXF393 cells at 10 uM after 48 hrs by coulter counter analysis; format: functional; details: RXF 393, 48 h, read-out: GI

| SMILES | MIC [1] | IC50 [2] | MIC [3] | zone of inhibition at 200 µg/disc [4] | zone of inhibition at 200 µg/disc [5] | zone of inhibition at 200 µg/disc [6] | zone of inhibition at 200 µg/disc [7] | zone of inhibition at 200 µg/disc [8] | MIC [9] | inhibition of growth at 10 µM [10] | inhibition of growth at 10 µM [11] | inhibition of growth at 10 µM [12] | inhibition of growth at 10 µM [13] | inhibition of growth at 10 µM [14] | inhibition of growth at 10 µM [15] | inhibition of growth at 10 µM [16] | inhibition of growth at 10 µM [17] | inhibition of growth at 10 µM [18] | inhibition of growth at 10 µM [19] | inhibition of growth at 10 µM [20] | other results |
| --- | --- | --- | --- | --- | --- | --- | --- | --- | --- | --- | --- | --- | --- | --- | --- | --- | --- | --- | --- | --- | --- |
| COc1cc2nc(Sc3cc([N+](=O)[O-])ccc3C(=O)O)n(-c3ccccc3)c(=O)c2cc1OC | 2 µg/mL (≈ 4.17 µM) | 10 µM | 8 µg/mL (≈ 16.7 µM) | 20 mm | 8 mm | 8 mm | 18 mm | 22 mm | 4 µg/mL (≈ 8.34 µM) |  |  |  |  |  |  |  |  |  |  |  |  |
| COc1cc2nc(Sc3ncccc3C(=O)O)n(-c3ccccc3)c(=O)c2cc1OC | 2 µg/mL (≈ 4.59 µM) | 7 µM | 4 µg/mL (≈ 9.19 µM) | 22 mm | 8 mm | 15 mm | 20 mm | 22 mm | 4 µg/mL (≈ 9.19 µM) | < 10% | < 10% | 12% | < 10% | < 10% | < 10% | < 10% | < 10% | 12% | < 10% | < 10% | inhibition of growth at 10 µM [21]: < 10%; inhibition of growth at 10 µM [22]: < 10%; inhibition of growth at 10 µM [23]: < 10%; inhibition of growth at 10 µM [24]: < 10%; inhibition of growth at 10 µM [25]: < 10%; inhibition of growth at 10 µM [26]: < 10%; inhibition of growth at 10 µM [27]: < 10%; inhibition of growth at 10 µM [28]: 17.7%; inhibition of growth at 10 µM [29]: 11.4%; inhibition of growth at 10 µM [30]: < 10%; inhibition of growth at 10 µM [31]: < 10%; inhibition of growth at 10 µM [32]: < 10%; inhibition of growth at 10 µM [33]: < 10%; inhibition of growth at 10 µM [34]: < 10%; inhibition of growth at 10 µM [35]: < 10%; inhibition of growth at 10 µM [36]: < 10%; inhibition of growth at 10 µM [37]: < 10%; inhibition of growth at 10 µM [38]: < 10%; inhibition of growth at 10 µM [39]: < 10%; inhibition of growth at 10 µM [40]: < 10% |
| Cc1ccc2nc(Sc3ncccc3C(=O)O)n(-c3ccccc3)c(=O)c2c1 |  | 8 µM | 4 µg/mL (≈ 10.3 µM) | 22 mm | 12 mm | 14 mm | 20 mm | 16 mm | 4 µg/mL (≈ 10.3 µM) | < 10% | < 10% | < 10% | < 10% | < 10% | < 10% | < 10% | < 10% | 12.1% | < 10% | < 10% | inhibition of growth at 10 µM [21]: < 10%; inhibition of growth at 10 µM [22]: < 10%; inhibition of growth at 10 µM [23]: < 10%; inhibition of growth at 10 µM [24]: < 10%; inhibition of growth at 10 µM [25]: < 10%; inhibition of growth at 10 µM [26]: < 10%; inhibition of growth at 10 µM [27]: < 10%; inhibition of growth at 10 µM [28]: 13.1%; inhibition of growth at 10 µM [29]: < 10%; inhibition of growth at 10 µM [30]: < 10%; inhibition of growth at 10 µM [31]: < 10%; inhibition of growth at 10 µM [32]: < 10%; inhibition of growth at 10 µM [33]: < 10%; inhibition of growth at 10 µM [34]: < 10%; inhibition of growth at 10 µM [35]: 11.7%; inhibition of growth at 10 µM [36]: 10.4%; inhibition of growth at 10 µM [37]: < 10%; inhibition of growth at 10 µM [38]: < 10%; inhibition of growth at 10 µM [39]: < 10%; inhibition of growth at 10 µM [40]: < 10% |
